pIC50: −log10 of the molar value. Activity calls are given as the source filed them. The rule behind the calls is not given here.
Columns and labels:
SUNE1 [1] = assay: Effect on total ERK1/2 protein expression in human SUNE1 cells incubated for 24 hrs by Western blot analysis relative to control; format: ADME, cell-based; settings: sune1, 24 h
Procedure, shortened: (§1)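 Cells treated 24 h at 1 µM. The test compound was also given 6 h. Cells harvested, trypsinised and washed twice in cold PBS, then lysed in RIPA buffer on ice and sonicated. Lysate centrifuged cold at 10000 g for 30 min. Supernatant protein quantified, run on SDS-PAGE, transferred to PVDF and probed for ERK1/2, pERK1/2, MNK1, eIF4E and p-eIF4E.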

786-0 [2] = assay: Cytotoxicity against human 786-O cells assessed as decrease in cell viability incubated for 24 hrs by MTT assay; format: functional, cell-based
Procedure, shortened: (§2)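 IC50 from an 8–10 point concentration gradient by MTT assay. Panel covers renal cell carcinoma and nasopharyngeal carcinoma lines. Values are mean ± SD, n = 3.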

SUNE1 [3] = assay: Induction of apoptosis in human SUNE1 cells assessed as early apoptotic cells at 1 uM incubated for 24 hrs by Annexin-V/propidium iodide staining based flow cytometric method (reference value: 1.03%); format: functional
CNE-2 = assay: Cytotoxicity against human CNE2 cells assessed as decrease in cell viability incubated for 24 hrs by MTT assay; format: functional, cell-based; procedure, shortened: as §2
786-0 [4] = assay: Induction of apoptosis in human 786-O cells assessed as necrotic cells at 1 uM incubated for 24 hrs by Annexin-V/propidium iodide staining based flow cytometric method (reference value: 0.83%); format: functional
SUNE1 [5] = assay: Effect on total eIF4E protein expression in human SUNE1 cells incubated for 24 hrs by Western blot analysis relative to control; format: ADME, cell-based; settings: sune1, 24 h; procedure, shortened: as §1
SUNE1 [6] = assay: Induction of apoptosis in human SUNE1 cells assessed as viable cells at 5 uM incubated for 24 hrs by Annexin-V/propidium iodide staining based flow cytometric method (reference value: 93.79%); format: functional; settings: SUNE1, 24 h, read-out: Activity
SUNE1 [7] = assay: Induction of apoptosis in human SUNE1 cells assessed as necrotic cells at 5 uM incubated for 24 hrs by Annexin-V/propidium iodide staining based flow cytometric method (reference value: 1.07%); format: functional
[8] = molecular target: T1, Mitogen-activated protein kinase; ERK1/ERK2 (Homo sapiens) (UniProt P27361+P28482); assay: Inhibition of ERK1/2 phosphorylation in human SUNE1 cells at 1 uM incubated for 24 hrs by Western blot analysis relative to control; format: cell-based; procedure, shortened: as §1
SUNE1 [9] = assay: Induction of apoptosis in human SUNE1 cells assessed as late apoptotic cells at 5 uM incubated for 24 hrs by Annexin-V/propidium iodide staining based flow cytometric method (reference value: 4.11%); format: functional
SUNE1 [10] = assay: Effect on total MNK1 protein expression in human SUNE1 cells incubated for 24 hrs by Western blot analysis relative to control; format: ADME, cell-based; settings: sune1, 24 h; procedure, shortened: as §1
SUNE1 [11] = assay: Induction of apoptosis in human SUNE1 cells assessed as early apoptotic cells at 5 uM incubated for 24 hrs by Annexin-V/propidium iodide staining based flow cytometric method (reference value: 1.03%); format: functional
786-0 [12] = assay: Effect on total MNK1 protein expression in human 786-O cells incubated for 24 hrs by Western blot analysis relative to control; format: cell-based; settings: 786-0, 24 h; procedure, shortened: as §1
786-0 [13] = assay: Effect on total ERK1/2 protein expression in human 786-O cells incubated for 24 hrs by Western blot analysis relative to control; format: cell-based; settings: 786-0, 24 h; procedure, shortened: as §1
A498 = assay: Cytotoxicity against human A498 cells assessed as decrease in cell viability incubated for 24 hrs by MTT assay; format: functional, cell-based; procedure, shortened: as §2
CNE = assay: Cytotoxicity against human CNE1 cells assessed as decrease in cell viability incubated for 24 hrs by MTT assay; format: functional, cell-based; procedure, shortened: as §2
Homo sapiens = species on record: Homo sapiens; assay: Cytotoxicity against human HNE1 cells assessed as decrease in cell viability incubated for 24 hrs by MTT assay; format: functional, cell-based; procedure, shortened: as §2
SUNE1 [14] = assay: Induction of apoptosis in human SUNE1 cells assessed as necrotic cells at 1 uM incubated for 24 hrs by Annexin-V/propidium iodide staining based flow cytometric method (reference value: 1.07%); format: functional
[15] = molecular target: T2, MAP kinase-interacting serine/threonine-protein kinase 1 (Homo sapiens, UniProt Q9BUB5); assay: Inhibition of MNK1 in human 786-O cells assessed as decrease in eIF4E phosphorylation at 1 uM incubated for 24 hrs by Western blot analysis relative to control; format: cell-based; procedure, shortened: as §1
Target sequence in this assay (Q9BUB5 whole entry, looked up): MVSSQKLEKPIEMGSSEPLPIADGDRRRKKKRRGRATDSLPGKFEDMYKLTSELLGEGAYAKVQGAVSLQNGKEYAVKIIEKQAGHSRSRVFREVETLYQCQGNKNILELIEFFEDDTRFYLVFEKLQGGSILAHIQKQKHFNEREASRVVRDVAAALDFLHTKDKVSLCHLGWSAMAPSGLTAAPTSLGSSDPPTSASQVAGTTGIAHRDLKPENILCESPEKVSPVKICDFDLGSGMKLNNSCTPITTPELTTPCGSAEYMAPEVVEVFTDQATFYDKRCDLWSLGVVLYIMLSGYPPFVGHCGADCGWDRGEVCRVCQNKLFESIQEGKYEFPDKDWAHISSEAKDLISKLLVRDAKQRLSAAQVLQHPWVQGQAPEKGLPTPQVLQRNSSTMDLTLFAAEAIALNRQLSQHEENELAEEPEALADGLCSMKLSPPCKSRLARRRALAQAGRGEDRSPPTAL

SUNE1 [16] = assay: Induction of apoptosis in human SUNE1 cells assessed as late apoptotic cells at 1 uM incubated for 24 hrs by Annexin-V/propidium iodide staining based flow cytometric method (reference value: 4.11%); format: functional
786-0 [17] = assay: Induction of apoptosis in human 786-O cells assessed as early apoptotic cells at 1 uM incubated for 24 hrs by Annexin-V/propidium iodide staining based flow cytometric method (reference value: 1.74%); format: functional
786-0 [18] = assay: Induction of apoptosis in human 786-O cells assessed as late apoptotic cells at 5 uM incubated for 24 hrs by Annexin-V/propidium iodide staining based flow cytometric method (reference value: 3.80%); format: functional
SUNE1 [19] = assay: Induction of apoptosis in human SUNE1 cells incubated for 24 hrs by Annexin-V/propidium iodide staining based flow cytometric method (reference value: 93.79%); format: functional, cell-based
SUNE1 [20] = assay: Cytotoxicity against human SUNE1 cells assessed as decrease in cell viability incubated for 24 hrs by MTT assay; format: functional, cell-based; procedure, shortened: as §2
786-0 [21] = assay: Induction of apoptosis in human 786-O cells assessed as late apoptotic cells at 1 uM incubated for 24 hrs by Annexin-V/propidium iodide staining based flow cytometric method (reference value: 3.80%); format: functional
786-0 [22] = assay: Effect on total eIF4E protein expression in human 786-O cells incubated for 24 hrs by Western blot analysis relative to control; format: cell-based; settings: 786-0, 24 h; procedure, shortened: as §1
SUNE1 [23] = assay: Induction of apoptosis in human SUNE1 cells assessed as viable cells at 1 uM incubated for 24 hrs by Annexin-V/propidium iodide staining based flow cytometric method (reference value: 93.79%); format: functional; settings: SUNE1, 24 h, read-out: Activity
786-0 [24] = assay: Induction of apoptosis in human 786-O cells assessed as viable cells at 1 uM incubated for 24 hrs by Annexin-V/propidium iodide staining based flow cytometric method (reference value: 93.63%); format: functional; settings: 786-0, 24 h, read-out: Activity
786-0 [25] = assay: Induction of apoptosis in human 786-O cells assessed as viable cells at 5 uM incubated for 24 hrs by Annexin-V/propidium iodide staining based flow cytometric method (reference value: 93.63%); format: functional; settings: 786-0, 24 h, read-out: Activity
786-0 [26] = assay: Induction of apoptosis in human 786-O cells assessed as early apoptotic cells at 5 uM incubated for 24 hrs by Annexin-V/propidium iodide staining based flow cytometric method (reference value: 1.74%); format: functional
[27] = molecular target: T1, Mitogen-activated protein kinase; ERK1/ERK2 (Homo sapiens); assay: Inhibition of ERK1/2 phosphorylation in human 786-O cells at 1 uM incubated for 24 hrs by Western blot analysis relative to control; format: cell-based; procedure, shortened: as §1
CAKI-1 = assay: Cytotoxicity against human Caki1 cells assessed as decrease in cell viability incubated for 24 hrs by MTT assay; format: functional, cell-based; procedure, shortened: as §2
[28] = molecular target: T2, MAP kinase-interacting serine/threonine-protein kinase 1; assay: Inhibition of human MNK1 using CREBtide substrate by gamma-[32P]-ATP competitive inhibition assay
Procedure, shortened: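 Run as the Eurofins KinaseProfiler radiometric assay, competitive with γ-[32P]-ATP. IC50 taken as the mean of independent experiments; the footnote gives two.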
Target sequence in this assay (Q9BUB5 whole entry): as the sequence (Q9BUB5 whole entry, looked up) above

786-0 [29] = assay: Induction of apoptosis in human 786-O cells assessed as necrotic cells at 5 uM incubated for 24 hrs by Annexin-V/propidium iodide staining based flow cytometric method (reference value: 0.83%); format: functional
786-0 [30] = assay: Induction of apoptosis in human 786-O cells incubated for 24 hrs by Annexin-V/propidium iodide staining based flow cytometric method; format: functional, cell-based

T1 sequence (P27361 whole entry, looked up): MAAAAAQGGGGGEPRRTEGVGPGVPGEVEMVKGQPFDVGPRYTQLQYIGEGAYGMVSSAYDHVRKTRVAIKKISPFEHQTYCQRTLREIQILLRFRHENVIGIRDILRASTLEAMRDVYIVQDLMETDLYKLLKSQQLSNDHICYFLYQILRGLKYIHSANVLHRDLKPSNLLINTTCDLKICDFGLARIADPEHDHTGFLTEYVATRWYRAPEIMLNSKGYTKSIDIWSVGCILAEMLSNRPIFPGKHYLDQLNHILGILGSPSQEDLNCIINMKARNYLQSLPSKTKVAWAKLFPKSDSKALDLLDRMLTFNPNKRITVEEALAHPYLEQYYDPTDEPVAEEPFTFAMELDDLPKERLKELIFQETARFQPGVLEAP
T1 sequence (P28482 whole entry, looked up): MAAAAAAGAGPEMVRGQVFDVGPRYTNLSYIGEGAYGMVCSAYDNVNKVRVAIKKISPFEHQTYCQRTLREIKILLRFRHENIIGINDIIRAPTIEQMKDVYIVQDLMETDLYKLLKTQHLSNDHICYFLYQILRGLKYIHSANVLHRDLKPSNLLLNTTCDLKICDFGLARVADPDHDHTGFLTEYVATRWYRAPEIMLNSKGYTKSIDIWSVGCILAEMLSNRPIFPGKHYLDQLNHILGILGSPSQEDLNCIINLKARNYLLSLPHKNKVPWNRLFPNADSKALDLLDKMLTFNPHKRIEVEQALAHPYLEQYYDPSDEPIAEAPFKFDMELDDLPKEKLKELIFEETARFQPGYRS

With `COc1ccc(S(=O)(=O)N2CCc3c(sc4ncnc(Nc5ccc(F)cc5OC)c34)C2)cc1` the Activity (SUNE1 [1]) was “Non-Toxic”, the Activity (786-0 [2]) was “Active” and the Activity (SUNE1 [3]) was 34.6%. The Activity (CNE-2) was “Active”, the Activity (786-0 [4]) was 4.64% and the Activity (SUNE1 [5]) was “Non-Toxic”. For the same compound, the viability at 5 µM (SUNE1 [6]) was 35.9%, the Activity (SUNE1 [7]) was 3.52% and the inhibition [8] was “inactive”. The Activity (SUNE1 [9]) was 10.61%, the Activity (SUNE1 [10]) was “Non-Toxic” and the Activity (SUNE1 [11]) was 49.87%. The Activity (786-0 [12]) was “Non-Toxic”, the Activity (786-0 [13]) was “Non-Toxic” and the Activity (A498) was “Active”. For the same compound, the Activity (CNE) was “Active”, the Activity (Homo sapiens) was “Active” and the Activity (SUNE1 [14]) was 10.6%. The inhibition [15] was “Dose-dependent effect”, the Activity (SUNE1 [16]) was 18.18% and the Activity (786-0 [17]) was 17.94%. For the same compound, the Activity (786-0 [18]) was 11.79%, the Activity (SUNE1 [19]) was “Dose-dependent effect” and the Activity (SUNE1 [20]) was “Active”. For the same compound, the Activity (786-0 [21]) was 8.5%, the Activity (786-0 [22]) was “Non-Toxic” and the viability at 1 µM (SUNE1 [23]) was 36.6%. The viability at 1 µM (786-0 [24]) was 68.9%, the viability at 5 µM (786-0 [25]) was 42.9% and the Activity (786-0 [26]) was 37.44%. For the same compound, the inhibition [27] was “inactive”, the Activity (CAKI-1) was “Active” and the pIC50 [28] was 6.19. The Activity (786-0 [29]) was 7.88% and the Activity (786-0 [30]) was “Dose-dependent effect”.

Source: ChEMBL document CHEMBL4340542, “Design, synthesis and biological evaluation of 4-aniline-thieno[2,3-d]pyrimidine derivatives as MNK1 inhibitors against renal cell carcinoma and nasopharyngeal carcinoma” (Bioorg Med Chem, 2019)
